Activity calls are given as the source filed them. The calls are words filed in the database; no cut-off is given here.

For assay [1], the species on record is Rattus norvegicus. Kind of assay: Inhibition of rat calpain-1 assessed as cleavage of (EDANS)-EPLFAERK-(DABCYL) at 100 uM in presence of CaCl2 by fluorescence spectrometer relative to control.
The species entered for assay [2] is Rattus norvegicus. Kind of assay: Inhibition of rat recombinant C-terminal His-tagged calpain-2 expressed in Escherichia coli BL21(DE3) assessed as cleavage of (EDANS)-EPLFAERK-(DABCYL) at 100 uM in presence of CaCl2 by fluorescence spectrometer relative to control.
For assay [3], the target named is Procathepsin L (Homo sapiens) (UniProt P07711). Kind of assay: Inhibition of human liver cathepsin L assessed as cleavage of Z-FR-AMC at 100 uM by fluorescence spectrometer.
Chain of Procathepsin L (Homo sapiens) (P07711 114-333 limits assumed): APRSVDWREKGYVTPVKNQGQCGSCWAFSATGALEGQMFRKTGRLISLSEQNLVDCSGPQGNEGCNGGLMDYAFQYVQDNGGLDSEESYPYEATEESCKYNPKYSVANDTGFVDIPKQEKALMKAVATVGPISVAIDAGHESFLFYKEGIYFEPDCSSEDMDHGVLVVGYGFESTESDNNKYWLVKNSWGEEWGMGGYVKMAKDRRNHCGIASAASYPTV
The target in a further assay is T1, Papain (Carica papaya) (UniProt P00784).
T1 sequence (whole entry): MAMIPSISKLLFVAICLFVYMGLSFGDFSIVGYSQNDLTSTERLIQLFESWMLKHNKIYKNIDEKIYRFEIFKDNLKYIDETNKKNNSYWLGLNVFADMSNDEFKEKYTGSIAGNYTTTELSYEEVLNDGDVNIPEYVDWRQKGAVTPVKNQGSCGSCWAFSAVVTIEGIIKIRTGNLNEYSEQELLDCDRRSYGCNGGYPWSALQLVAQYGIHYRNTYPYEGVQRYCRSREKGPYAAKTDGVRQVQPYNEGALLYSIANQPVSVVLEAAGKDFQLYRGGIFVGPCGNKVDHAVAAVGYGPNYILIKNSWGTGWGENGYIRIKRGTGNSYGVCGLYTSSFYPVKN
Kind of assay: Inhibition of papaya papain assessed as cleavage of (EDANS)-EPLFAERK-(DABCYL) at 100 uM by fluorescence spectrometer.

For assay [4], the species on record is Rattus norvegicus. Kind of assay: Inhibition of rat recombinant calpain-1 protease core expressed in Escherichia coli BL21(DE3) assessed as cleavage of (EDANS)-EPLFAERK-(DABCYL) at 100 uM in presence of CaCl2 by fluorescence spectrometer.
The nature of assay [5]: Competitive inhibition of rat recombinant C-terminal His-tagged calpain-2 expressed in Escherichia coli BL21(DE3) using (EDANS)-EPLFAERK-(DABCYL) as substrate assessed as enzyme/inhibitor complex in presence of CaCl2 by Michaelis-Menten plot analysis.
The nature of assay [6]: Competitive inhibition of porcine erythrocyte calpain-2 using Suc-Leu-Tyr-AMC as substrate. Also noted: species or system Sus scrofa.
Assay [7] can be described thus: Non-competitive inhibition of rat recombinant C-terminal His-tagged calpain-2 expressed in Escherichia coli BL21(DE3) using (EDANS)-EPLFAERK-(DABCYL) as substrate assessed as enzyme/substrate/inhibitor complex in presence of CaCl2 by Michaelis-Menten plot analysis.
The nature of assay [8]: Non-competitive inhibition of rat recombinant C-terminal His-tagged calpain-2 expressed in Escherichia coli BL21(DE3) using (EDANS)-EPLFAERK-(DABCYL) as substrate assessed as enzyme/inhibitor complex in presence of CaCl2 by Michaelis-Menten plot analysis.
The species entered for assay [9] is Rattus norvegicus. The assay is described as follows: Activation of rat recombinant calpain-1 protease core expressed in Escherichia coli BL21(DE3) assessed as cleavage of (EDANS)-EPLFAERK-(DABCYL) at 100 uM in presence of CaCl2 by fluorescence spectrometer.
A short description of assay [10]: Inhibition of calpain-1 (unknown origin) using H-Glu(Edans)-Pro-Leu-Phe-Ala-Glu-Arg-Lys(Dabcyl)-OH as substrate measured every 13 secs for 1 hr by fluorescence assay. Also noted: […].
For assay [11], the species on record is Rattus norvegicus. The assay is described as follows: Binding affinity to rat recombinant C-terminal His-tagged calpain-2 C105S mutant expressed in Escherichia coli BL21(DE3) at 25 to 50 uM in presence of CaCl2 and trypsin by MALDI-TOFpeptide fingerprinting method. In outline: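 The mixture is exposed to long-wave UV for 2.5 h, with a DMSO control. Photoadducts are tryptically digested and identified by MALDI-TOF mass fingerprinting.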

A short description of assay [12]: Mixed-type inhibition of rat recombinant C-terminal His-tagged calpain-2 expressed in Escherichia coli BL21(DE3) using (EDANS)-EPLFAERK-(DABCYL) as substrate assessed as enzyme/inhibitor complex in presence of CaCl2 by Michaelis-Menten plot analysis.
A short description of assay [13]: Mixed-type inhibition of rat recombinant C-terminal His-tagged calpain-2 expressed in Escherichia coli BL21(DE3) using (EDANS)-EPLFAERK-(DABCYL) as substrate assessed as enzyme/substrate/inhibitor complex in presence of CaCl2 by Michaelis-Menten plot analysis.

Take `CC[C@H](C)[C@H](NC(=O)C/N=C1\N[C@@H](C)[C@@H](C(=O)NC(C)(C)C)N2CCC[C@H]12)C(=O)N[C@H](CCCN)C(=O)O`: the results for the inhibition in the assay listed under Rattus norvegicus [1] and in the assay listed under Rattus norvegicus [2] were 14% and 67%, respectively.
As to `CC(C)C[C@@H]1NC(=O)[C@H](C)NC(=O)CNC(=O)[C@@H]2CCCN2[C@H](C(=O)NC(C)(C)C)[C@H](C)NC(=O)[C@H](CCCCN)NC1=O`, the values for the inhibition (in the assay filed under Rattus norvegicus [1]; in assay [3]; in the assay filed under Rattus norvegicus [2]) were 45%, above 85% and 84%, respectively. Further, on Papain (Carica papaya), the inhibition – broadly, the relative decrease from the control value, in per cent – is “inactive”. For the same molecule, in the assay filed under Rattus norvegicus [4], the inhibition result is “Active”. Further, the Ki (usually a dissociation constant, usually derived from enzyme kinetics or from competition with a known ligand) in assay [5] is 16.6 µM.
On to H-DPMSSTYIEELGKREVTIPPKYRELLA-OH, for which the values for the Ki in assay [6] and in assay [5] were 0.0087 µM and 0.0168 µM, respectively.
`C[C@@H]1N/C(=N\CC(=O)N[C@@H](Cc2ccccc2)C(=O)N[C@H](CCCN)C(=O)O)[C@H]2CCCN2[C@@H]1C(=O)NC(C)(C)C`: the results for the inhibition in the assay listed under Rattus norvegicus [1] and in the assay listed under Rattus norvegicus [2] were 28% and 39%, respectively.
Consider `C[C@H](NC(=O)C/N=C1\N[C@@H](C)[C@@H](C(=O)NC(C)(C)C)N2CCC[C@H]12)C(=O)N[C@H](CCCN)C(=O)O`, for which the inhibition worked out at 54% in the assay listed under Rattus norvegicus [1] and 66% in the assay listed under Rattus norvegicus [2].
Turning to `CC(C)C[C@@H](NC(=O)C/N=C1\N[C@@H](C)[C@@H](C(=O)NC(C)(C)C)N2CCC[C@H]12)C(=O)N[C@H](CCCN)C(=O)O`, the inhibition result in the assay listed under Rattus norvegicus [1] and in the assay listed under Rattus norvegicus [4] was “Active” throughout. Besides, the figures for the Ki in assay [7] and in assay [8] were 119 µM and 154 µM, respectively. For the same molecule, the inhibition in [3] is above 32%; in the assay listed under Rattus norvegicus [2] it was 16%. Further, at Papain (Carica papaya), the inhibition result is “inactive”.
Take `CC(C)C[C@H](/N=C1\N[C@@H](C)[C@@H](C(=O)NC(C)(C)C)N2CCC[C@H]12)C(=O)N[C@@H](CCCCN)C(=O)NCC(=O)O`: the inhibition result in the assay filed under Rattus norvegicus [1] was “Active”. In addition, in the assay listed under Rattus norvegicus [9], the result was Active. In addition, the inhibition (in [3]; in the assay listed under Rattus norvegicus [2]) was above 85% in each case. The inhibition entry on Papain (Carica papaya) is “inactive”. Further, the Ki in [5] worked out at 12.2 µM.
On to `CC(C)[C@H](NC(=O)C/N=C1\N[C@@H](C)[C@@H](C(=O)NC(C)(C)C)N2CCC[C@H]12)C(=O)N[C@H](CCCN)C(=O)O`, for which the inhibition was determined as 17% in [3] and 79% in the assay filed under Rattus norvegicus [2].
In [10], `CC[C@H](C)[C@H](NC(C)=O)C(=O)N1CCC[C@H]1C(=O)N1CCC[C@H]1C(=O)N[C@@H](CCCCN)C(=O)N[C@@H](Cc1ccc(O)cc1)C(=O)N[C@H]1CSSC[C@@H](C(N)=O)NC(=O)[C@H](CC(C)C)NC(=O)[C@H](CC(C)C)NC(=O)[C@H](CCC(=O)O)NC1=O` registered a Ki of 10.2 µM.
With `CC(C)C[C@@H]1NC(=O)[C@H](C)NC(=O)CNC(=O)[C@@H]2CCCN2[C@H](C(=O)NC(C)(C)C)[C@H](CSC2CC(=O)N(c3cccc(C(=O)c4ccccc4)c3)C2=O)NC(=O)[C@H](CCCCN)NC1=O` (stereo partly specified), the inhibition entry in the assay filed under Rattus norvegicus [11] and in the assay listed under Rattus norvegicus [2] was “Active” each time.
As to `CC(C)C[C@H](NC(=O)C/N=C1\N[C@@H](CSC2CC(=O)N(c3cccc(C(=O)c4ccccc4)c3)C2=O)[C@@H](C(=O)NC(C)(C)C)N2CCC[C@H]12)C(=O)N[C@H](CCCN)C(=O)O` (stereo partly specified), the inhibition entry in the assay listed under Rattus norvegicus [11] and in the assay listed under Rattus norvegicus [2] was “Active” in each case.
`C[C@@H]1NC(=O)[C@H](CCCN)NC(=O)CNC(=O)[C@H](CO)NC(=O)CNC(=O)[C@@H]2CCCN2[C@@H]1C(=O)NC(C)(C)C`: the inhibition in the assay listed under Rattus norvegicus [1] is 38%; in assay [3], above 85%; in the assay filed under Rattus norvegicus [2], 78%. Also, the outcome in the assay listed under Rattus norvegicus [9] was Active. For the same molecule, on Papain (Carica papaya), the inhibition result is “inactive”. Besides, the results for the Ki in assay [12] and in assay [13] were 20.3 µM and 45.6 µM, respectively.
